# According to publication PMC4304478 (Journal of the American Chemical Society, 2014):
# *1 amine or outer side, *2 acyl side, *3 side chain or, on linkers, in order; H or OH if unused. Bridges are numbered along the chain shown (N, C = ends). Roman numbers before positions name the chains, in order. Where no end group is shown, it is not given here. [ ]: non-standard residue; d: D form. X1 = O=C(NCCCOCCCCOCCCNC(=O)c1ccc(/C=N/OCC(=O)[*:2])cc1)c1ccc(/C=N/OCC(=O)[*:1])cc1; Dap = NC[C@H](N)C(=O)O
# Legend:
# [1] = molecular target: integrin receptors (αvβ5) expressed on MDA-MB-231 cells (Homo sapiens, UniProt P06756+P18084); test: Competition binding assay with Alexa488-2.5F on MDA-MB-231 cells; details: from competition IC50 values
# Sequence of integrin receptors (αvβ5) expressed on MDA-MB-231 cells (P06756 891-1048): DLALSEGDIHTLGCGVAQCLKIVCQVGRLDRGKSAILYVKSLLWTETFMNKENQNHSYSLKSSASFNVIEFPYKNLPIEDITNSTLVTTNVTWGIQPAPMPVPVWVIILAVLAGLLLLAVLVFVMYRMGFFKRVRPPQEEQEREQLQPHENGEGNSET
# Sequence of integrin receptors (αvβ5) expressed on MDA-MB-231 cells (P18084 24-799): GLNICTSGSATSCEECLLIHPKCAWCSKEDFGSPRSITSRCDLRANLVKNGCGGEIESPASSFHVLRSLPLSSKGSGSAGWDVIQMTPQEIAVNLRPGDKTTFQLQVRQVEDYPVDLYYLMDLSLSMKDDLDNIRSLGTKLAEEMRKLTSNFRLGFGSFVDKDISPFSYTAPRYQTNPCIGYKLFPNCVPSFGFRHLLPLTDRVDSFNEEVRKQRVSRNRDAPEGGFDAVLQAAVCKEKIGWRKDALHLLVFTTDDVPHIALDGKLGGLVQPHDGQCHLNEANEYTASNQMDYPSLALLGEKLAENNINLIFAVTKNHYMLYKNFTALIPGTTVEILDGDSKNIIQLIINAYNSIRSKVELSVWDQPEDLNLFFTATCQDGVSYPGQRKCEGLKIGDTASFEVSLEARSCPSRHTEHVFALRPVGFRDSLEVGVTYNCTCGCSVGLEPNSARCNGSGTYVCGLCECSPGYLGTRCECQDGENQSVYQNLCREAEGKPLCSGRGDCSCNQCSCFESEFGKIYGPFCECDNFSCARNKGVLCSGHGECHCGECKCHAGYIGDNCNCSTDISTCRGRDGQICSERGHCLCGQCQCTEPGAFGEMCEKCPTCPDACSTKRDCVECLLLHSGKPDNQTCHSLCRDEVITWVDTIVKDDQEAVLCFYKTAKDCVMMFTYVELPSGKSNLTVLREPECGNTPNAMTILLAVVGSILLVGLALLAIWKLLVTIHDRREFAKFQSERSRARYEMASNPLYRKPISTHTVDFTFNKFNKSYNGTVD
# Sequence of integrin receptors (αvβ5) expressed on MDA-MB-231 cells (P06756 31-889): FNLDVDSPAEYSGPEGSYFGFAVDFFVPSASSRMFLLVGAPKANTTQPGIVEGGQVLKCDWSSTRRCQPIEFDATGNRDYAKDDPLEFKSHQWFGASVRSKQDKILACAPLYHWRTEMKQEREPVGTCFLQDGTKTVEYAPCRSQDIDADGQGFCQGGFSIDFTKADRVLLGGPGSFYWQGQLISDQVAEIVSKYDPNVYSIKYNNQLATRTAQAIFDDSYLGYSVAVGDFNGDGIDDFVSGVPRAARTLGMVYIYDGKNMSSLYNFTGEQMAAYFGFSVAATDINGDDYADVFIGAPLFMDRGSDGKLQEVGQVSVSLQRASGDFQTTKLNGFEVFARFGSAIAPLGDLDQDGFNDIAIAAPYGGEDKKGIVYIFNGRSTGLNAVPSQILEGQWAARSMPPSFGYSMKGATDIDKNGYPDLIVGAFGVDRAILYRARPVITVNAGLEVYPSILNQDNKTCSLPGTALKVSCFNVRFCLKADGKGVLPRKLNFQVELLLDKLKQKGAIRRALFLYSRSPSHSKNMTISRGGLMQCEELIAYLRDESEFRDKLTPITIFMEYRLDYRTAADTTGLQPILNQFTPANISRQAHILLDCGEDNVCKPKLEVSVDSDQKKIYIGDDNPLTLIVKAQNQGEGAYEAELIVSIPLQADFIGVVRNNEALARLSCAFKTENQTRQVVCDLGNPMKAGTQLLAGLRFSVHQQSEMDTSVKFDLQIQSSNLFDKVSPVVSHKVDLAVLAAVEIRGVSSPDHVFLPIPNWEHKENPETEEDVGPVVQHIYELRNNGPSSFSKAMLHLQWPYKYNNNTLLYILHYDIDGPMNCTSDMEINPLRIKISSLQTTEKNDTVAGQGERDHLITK
# MDA-MB-231 cells = test: Cell proliferation assay; format: cell-based, human; details: varying concentrations, 12–72 h, Cell Counting Kit-8; relative to cilengitide
# Procedure, shortened: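 MDA-MB-231 cells exposed to varying concentrations of test knottins or a reference compound for 12–72 h. Proliferation was read out as […] activity in living cells with the CCK-8 kit. Concentration–response was read at 72 h, and the time course used 1 μM protein. Values are expressed relative to an untreated control.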
substance,measurement,setting,value
"I: GCPRPRGDNPPLTC[Dap]QDSDCLAGCVCGPNGFCG-NH2 / II: GCPRPRGDNPPLTC[Dap]QDSDCLAGCVCGPNGFCG-NH2 (disulfide I:2-I:24, I:14-I:26, I:20-I:32, II:2-II:24, II:14-II:26, II:20-II:32; linker I:15-II:15 via X1) [D2.5F_1]",Increase in relative binding affinity compared with cilengitide,[1],500 fold
same,Increase in relative binding affinity compared with the knottin monomer,[1],60 fold
same,Inhibition of MDA-MB-231 cell proliferation,MDA-MB-231 cells,significantly more potent
